Bioassay records from PubChem.
EBV gp42 inh = inhibitors of Epstein-Barr virus glycoprotein 42. Fluorescence polarization binding assay, mP read-out. inhibition, % (tested at 21.74 µM). actives 0.42% (n = 220,000). AID 1085
RBBP9 inh = blocks human serine hydrolase RBBP9. O75884. recombinant RBBP9, FP-Rh probe fluorescence polarization. inhibition, % at 7.94 µM. actives 0.2% (n = 220,000). AID 1515;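 active means inhibition above the campaign mean of all tested compounds plus 3 SD, cut at about 14% in these data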;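 further: plate controls were DMSO wells with RBBP9 for no effect and wells lacking RBBP9 protein for full effect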
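System: RBBP9 protein / Quantity: 2.5 µM RBBP9 dispensing solution, before mixing / Also added: Serine-hydrolase probe FP-Rh, 375 nM pre-mixing / Dosing: 7.94 µM single dose, 0.794% DMSO / Timing: enzyme-compound preincubation 30 min, then probe labeling 45 min, 25 °C / Signal: FP readout at 525/598 nm / Controls: DMSO-treated enzyme wells and wells lacking RBBP9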
eIF4E 4G PPI = blocks eIF4E binding to eIF4G; P63073+Q04637; TR-FRET eIF4E-eIF4GI(517-606) binding, 2 h; inhibition, % at 21.7 µM; actives 0.37% (n = 220,000);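 active means inhibition above about 30%, limit read from the data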;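 further: 0% = full FRET control wells and 100% = background wells lacking eIF4GI fragment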
14-3-3 Bad PPI = disrupts binding of bovine 14-3-3 zeta to phospho-Bad peptide; TR-FRET 14-3-3zeta/Dy647-pBad peptide displacement, 1 h; inhibition, % at 21.7 µM; actives 0.71% (n = 220,000);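 active means inhibition above about 70%, limit read from the data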;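 further: 0% = full 14-3-3 plus peptide FRET controls and 100% = background without 14-3-3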
PKD1 kinase inh = inhibitors of human PKD1 kinase; Q15139; PKD1 kinase fluorescence polarization assay; inhibition, % (no concentration beside the values); actives 0.056% (n = 200,000)
RBBP9 inh conf = confirmation of human RBBP9 inhibitors; shares compounds with RBBP9 inh; recombinant RBBP9, FP-Rh probe fluorescence polarization; inhibition, % at 7.94 µM; actives 36% (n = 410);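 active means inhibition above the hit cutoff derived for the primary screen, cut at about 15% in these data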;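 further: 0% = RBBP9 with DMSO and 100% = wells lacking RBBP9 protein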
Numbers without * were called inactive; . = no result shown. Shown are actives, neighbours in structure and some others; about 1.6% of the full set was active somewhere. Unless noted, no stated cut-off is given here; in the data, active means inhibition above about 50%; inactive means the rest.

SMILES | EBV gp42 inh | RBBP9 inh | eIF4E 4G PPI | 14-3-3 Bad PPI | PKD1 kinase inh | RBBP9 inh conf
O=C(NCCc1ccccc1)C1CCCN1S(=O)(=O)c1ccccc1 (stereo unspecified) | -3.6 | -14.4 | 2.2 | 2.2 | -1.7 | .
O=C(COc1ccc2ccccc2c1)Nc1ccc(Cc2ccncc2)cc1 | -9.9 | 28.3* | -45.7 | 0.6 | 9.1 | 2.7
O=C(NN=C1CCCC1)c1ccccc1OCCOc1ccccc1 | 6.4 | 23.0* | -3.3 | -1.4 | 10.3 | 2.6
C[n+]1cc[nH]c1SCC(=O)c1ccccc1 | 14.3 | -7.9 | -2.6 | 48.6 | -2.1 | .
CC(=O)c1ccc(OC(=O)C2CC(=O)N(c3cccc(C)c3)C2)cc1 (stereo unspecified) | -9.6 | 16.2* | 1.7 | -6.6 | 0.3 | 4.5
O=C(C[n+]1ccc(C(=O)NCCCO)cc1)c1cccc(Br)c1 | -20.2 | 62.6* | -4.2 | -12.9 | . | 6.2
CCOC(=O)C1=C(C)N(c2ccc(C)cc2)C(=O)/C1=C\c1ccc(O)c(OC)c1 | -4.0 | 14.7* | 2.9 | 25.8 | . | 29.4*
CN(C(=O)/C=C/c1ccco1)c1ccccc1C(=O)O | -12.1 | 16.6* | 1.3 | 5.7 | 0.2 | 5.1
COc1ccc(NC(=O)c2ccc(S(=O)(=O)N(C)c3ccccc3)cc2)cn1 | -4.2 | 0.1 | -5.5 | -2.6 | . | .
O=c1ccc(N=Nc2ccccc2)ccc1O | -15.0 | 18.2* | 3.3 | -11.4 | . | 3.8
CCN(CC)c1ccc(C=C2C(=O)OC3(CCCCC3)OC2=O)cc1 | -88.5 | -16.2 | -2.5 | -13.8 | -0.9 | .
Clc1cccc2sc(-c3nnc(-c4ccccc4)o3)c(Cl)c12 | . | 19.7* | . | . | -0.8 | 6.6
Cc1ccc(Cl)cc1NC(=S)NN | 1.0 | 9.1 | -2.4 | -4.9 | . | .
Cc1ccc2cc(CCNC(=O)c3cccs3)c(=O)[nH]c2c1 | -1.0 | 15.9* | 2.4 | 7.0 | -10.0 | 11.0
COc1ccc(CCNC(=O)c2ccc(CNS(=O)(=O)c3cc(C)ccc3C)cc2)cc1OC | -13.4 | -7.3 | -7.7 | 1.6 | -5.0 | .
N#C/C(=C\c1ccco1)C(=O)Nc1cccc2ncccc12 | -16.2 | -5.4 | -4.1 | -3.6 | 7.9 | .
COC(=O)c1ccc(NS(=O)(=O)c2ccccc2)o1 | -10.5 | -1.5 | -2.2 | -16.2 | -2.4 | .
Cc1ccc(NC(=O)CSc2nc3ccccc3c3nc4ccccc4n23)cc1 | -22.1 | -4.4 | -12.5 | 53.5 | 1.6 | .
COc1cccc(NC(=O)Cn2c(=O)n(-c3ccccc3)c(=O)c3oc4ccccc4c32)c1 | -18.6 | 16.0* | 12.0 | -5.2 | 0.2 | -2.5
CCOc1cc(C(=O)NC(C)C2CCCO2)cc(OCC)c1OCC (stereo unspecified) | -19.5 | 15.8* | -1.0 | -4.7 | 2.7 | 10.7
CCOC(=O)C1=C(SCC(=O)Nc2ccccc2)NC(=O)C(C#N)C12CCCCC2 (stereo unspecified) | 7.5 | 14.6* | 2.6 | 4.4 | -2.4 | 8.1
Cc1nc2ccccc2c(=O)n1/N=C/c1c(O)ccc2oc3c(c12)CCCC3 | -16.0 | 19.3* | -12.0 | 12.6 | -7.3 | 4.5
CC(C)n1nc(C(=O)N2CCN(S(=O)(=O)c3cccs3)CC2)c2ccccc2c1=O | -17.1 | -11.2 | 0.8 | 0.3 | . | .
O=C(Nc1ccccc1)c1cccc(=O)o1 | -6.0 | 17.5* | -1.7 | -1.1 | . | 4.1
Oc1ccc(/C=N/Nc2ccc(C(F)(F)F)cn2)cc1 | 6.6 | -7.2 | -1.0 | -5.9 | 3.7 | .
SMILES | EBV gp42 inh | RBBP9 inh | eIF4E 4G PPI | 14-3-3 Bad PPI | PKD1 kinase inh | RBBP9 inh conf
O=C(Cn1ccc([N+](=O)[O-])n1)N1CCCCCC1 | -2.3 | 15.7* | -3.9 | -3.0 | 3.1 | 6.6
COc1ccc(/C=C/C(O)=C(\C#N)c2nnc(N3CCOCC3)n2-c2ccccc2)cc1OC | -1.9 | 4.3 | -1.5 | -4.8 | 1.8 | .
CCOC(=O)C1CCN(c2nc(N)c3c(N)nc(SCC(=O)O)cc3c2C#N)CC1 | 7.8 | 17.3* | 14.3 | 22.6 | . | 39.3*
CN(C)c1ccc(NC(=O)Nc2csc3ccccc23)cc1 | -6.1 | 19.5* | 10.3 | 5.6 | . | 58.2*
COCCCNC(=O)CC1Oc2ccccc2NC1=O (stereo unspecified) | 2.8 | 0.6 | 3.8 | -8.7 | 6.9 | .
Cn1c(N2CCOCC2)nc2c1c(=O)n(Cc1ccc(Cl)c(Cl)c1)c(=O)n2C | -2.5 | 18.4* | -1.9 | -0.7 | -10.9 | 4.1
Cc1ccc(C(=O)NN2C(=O)/C(=C/c3cccn3C)SC2=S)cc1 | -97.2 | 4.8 | 10.4 | 3.6 | -6.2 | .
